# High-throughput results deposited in PubChem BioAssay by The Scripps Research Institute Molecular Screening Center.
# This is a sample that favours compounds with a hit; in the whole collection about 3.3% have one here.
# PRMT1 FP inh = inhibitors of human PRMT1. Q99873. recombinant PRMT1, activity-based probe fluorescence polarization. inhibition, % at 2.79 µM. 370,000 tested, 1.3% active. AID 652257;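 active = inhibition above about 21% made by adding two undisclosed values, limit read from the data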
# Target sequence (Q99873 whole entry, looked up): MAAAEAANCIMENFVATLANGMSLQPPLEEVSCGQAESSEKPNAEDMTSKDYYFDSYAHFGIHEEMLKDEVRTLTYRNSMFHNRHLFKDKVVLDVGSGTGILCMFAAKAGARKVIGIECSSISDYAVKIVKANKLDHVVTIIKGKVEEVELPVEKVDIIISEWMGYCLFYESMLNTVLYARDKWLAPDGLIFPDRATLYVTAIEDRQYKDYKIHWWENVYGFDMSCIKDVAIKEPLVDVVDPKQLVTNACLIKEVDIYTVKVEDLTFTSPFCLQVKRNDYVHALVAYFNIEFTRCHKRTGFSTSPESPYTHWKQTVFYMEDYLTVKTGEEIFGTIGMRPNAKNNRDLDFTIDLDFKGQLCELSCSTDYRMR
# HTRA1 inhibitor = inhibitors of human serine peptidase HTRA1; recombinant HTRA1, FP-rhodamine activity-based probe, fluorescence polarization; 340,000 tested, 0.5% active; inhibition, % at 5.96 µM; in the data active = inhibition above about 36%;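 also: 0% = enzyme with DMSO and 100% = wells lacking enzyme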
# SIAE primary = blocks human sialic acid acetylesterase | Q9HAT2 | SIAE FP-Rh probe binding, fluorescence polarization | inhibition, % at 9.66 µM | 370,000 tested, 0.69% active | AID 1053197;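 active = inhibition above a cutoff: mean of compounds within the control limits plus 3 SD of those, cut at about 17% in these data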;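 also: 0% = plate median of compound wells and 100% = probe without SIAE protein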
# ABHD4 inh = ABHD4 (mouse) inhibition, primary FP screen. AID 720543. 370,000 tested, 0.54% active. inhibition, % at 8.92 µM. purified mABHD4, FP-Rh probe fluorescence polarization. Q8VD66;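 active = inhibition exceeding the mean over every tested compound plus 3 SD, cut at about 30% in these data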;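 also: 0% = plate median of compound wells and 100% = S159A mutant with DMSO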
# Target sequence (Q8VD66 whole entry, looked up): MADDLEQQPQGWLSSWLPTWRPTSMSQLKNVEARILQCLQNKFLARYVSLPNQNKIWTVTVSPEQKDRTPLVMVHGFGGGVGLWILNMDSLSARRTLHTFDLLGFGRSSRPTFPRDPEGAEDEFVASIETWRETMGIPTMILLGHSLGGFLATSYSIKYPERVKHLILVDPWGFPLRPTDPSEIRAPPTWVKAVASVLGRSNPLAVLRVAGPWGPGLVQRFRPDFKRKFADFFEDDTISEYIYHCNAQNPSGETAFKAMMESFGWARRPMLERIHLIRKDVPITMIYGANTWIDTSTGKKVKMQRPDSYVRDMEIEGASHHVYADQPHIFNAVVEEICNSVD
#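 Assay system: Wild-type mouse ABHD4 protein | Medium: HEPES pH 7.0 buffer, 150 mM NaCl, 0.01% Pluronic F-127 | Incubation: Enzyme–compound pre-incubation 45 min, then probe 60 min, both 25 °C | Technique: Fluorescence polarization with parallel and perpendicular emission, 525/598 nm | Evaluation: % inhibition of FP-Rh probe binding versus controls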
# rCAG RNA binder = molecules binding r(CAG) RNA repeats; r(CAG) RNA repeat, TO-PRO-1 dye displacement fluorescence; inhibition, % at 3 µM; 370,000 tested, 1.3% active; AID 651821;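 active = inhibition above the plate cutoff, the mean of all test compounds on that plate plus 3 SD, cut at about 35% in these data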;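 also: 0% = DMSO alone and 100% = 100 µM mitoxantrone as full dye displacement; higher means more dye released from RNA so lower well fluorescence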
# HTRA1 conf = confirmation of human HTRA1 inhibitors | shares compounds with HTRA1 inhibitor | 1,600 tested, 66% active | AID 540248 | recombinant HTRA1, FP-rhodamine activity-based probe, fluorescence polarization | inhibition, % at 5.96 µM;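 active = mean inhibition over three repeats above a set limit taken from the earlier primary screen, cut at about 37% in these data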;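 also: 0% = HTRA1 with DMSO and 100% = wells lacking HTRA1; inhibitors block probe binding so polarization drops and inhibition rises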
# rCAG binder conf = r(CAG) RNA repeat binding, confirmation; TO-PRO-1 dye displacement fluorescence; inhibition, % at 3 µM; shares compounds with rCAG RNA binder; 4,300 tested, 70% active;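 active = inhibition above a per-plate cutoff, the mean inhibition of sample wells plus 3 SD, cut at about 35% in these data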;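 also: loss of TO-PRO-1 fluorescence as compound displaces dye from 1x1 AA loop RNA; 0% = DMSO only wells and 100% = 100 µM mitoxantrone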
# dCAG dye counter = counter-screen for rCAG RNA binders: DNA CAG dye complex inhibitors | 4,300 tested, 94% active | d(CAG) DNA oligo TO-PRO-1 dye displacement, fluorescence | shares compounds with rCAG RNA binder | inhibition, % at 3 µM | AID 652068;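 active = inhibition above its plate's cutoff, the mean test-well inhibition plus 3 SD, cut at about 4.8% in these data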;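 also: 0% = DNA dye mix with DMSO and 100% = 100 µM mitoxantrone; hits displace the dye from DNA and so lower well fluorescence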
# DNA CAG DR = disrupts DNA CAG TO-PRO-1 complex in dose response | IC50, µM | DNA CAG/GTC duplex TO-PRO-1 dye displacement fluorescence | 250 tested, 20% active | AID 686960 | shares compounds with rCAG RNA binder; in the data active = IC50 below about 10 µM
# PRMT1 inh conf = confirmation of human PRMT1 inhibitors; shares compounds with PRMT1 FP inh; recombinant His-PRMT1, activity-based probe fluorescence polarization; inhibition, % at 2.79 µM; 3,300 tested, 42% active;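 active = mean inhibition across replicates above the hit cutoff derived for the earlier primary screen, cut at about 22% in these data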
# mABHD4 conf = ABHD4 (mouse) inhibition, FP confirmation; shares compounds with ABHD4 inh; purified mABHD4, FP-Rh probe fluorescence polarization; inhibition, % at 8.92 µM; 1,800 tested, 55% active; AID 720658;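 active = mean inhibition across replicates above the hit cutoff set in the primary screen, cut at about 30% in these data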;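 also: 0% = wild-type ABHD4 with DMSO and 100% = catalytically dead S159A mutant with DMSO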
# SIAE confirm = human SIAE inhibition, confirmation; shares compounds with SIAE primary; SIAE FP-Rh activity-based probe, fluorescence polarization; inhibition, % at 9.66 µM; 2,300 tested, 13% active; AID 1117263;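 active = mean inhibition of the replicates above the hit cutoff set in the primary screen, cut at about 17% in these data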;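 also: 0% = SIAE with DMSO and probe and 100% = probe without SIAE; inhibitors lower polarization as more probe stays unbound to SIAE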
# * = called active by the depositor; i = inactive; nt = no result shown; + = active, no number.
SMILES,PRMT1 FP inh,HTRA1 inhibitor,SIAE primary,ABHD4 inh,rCAG RNA binder,HTRA1 conf,mABHD4 conf,SIAE confirm,others
Cc1c(Br)c(O)c(Br)c2sc(=O)oc12,80.3*,47.1*,28.9*,67.1*,92.4*,1.5,66.2*,10.3,rCAG binder conf=42.3*;dCAG dye counter=21.4*;DNA CAG DR=>29.9
Cn1c(=O)c(NCCc2ccccc2)c2c3c(cccc31)C(=O)c1ccccc1-2,+,146.1*,169.9*,198.0*,-81.8,149.2*,+,159.6*,
CCOc1ccc(Nc2ccc(N)c(S(=O)(=O)O)c2)cc1,35.8*,93.2*,21.1*,107.1*,55.4*,53.1*,54.6*,9.2,rCAG binder conf=51.7*;dCAG dye counter=18.2*;PRMT1 inh conf=9.5
O=C(Nc1ccc(S(=O)(=O)Nc2nccs2)cc1)c1ccncc1,7.7,nt,-0.7,-3.6,2.2,nt,nt,nt,
Cc1ccc(S(=O)(=O)N2CCC(O)(c3cccnc3)CC2)cc1,-1.8,8.6,3.3,-3.2,-5.3,nt,nt,nt,
COc1ccccc1Nc1ccc2c(O)cc(S(=O)(=O)O)cc2c1,36.6*,68.7*,28.0*,85.5*,74.4*,52.9*,nt,53.5*,
CNC(=O)c1ccc(CN(C)CC(=O)Nc2ccccc2C(=O)NC2CC2)cc1,1.8,3.2,-0.9,5.4,3.0,nt,nt,nt,
CCOC(=O)[C@]12CCCC3=C1N(CCC3)C(=O)[C@@H](CC(=O)N1CCN(C(=O)c3ccco3)CC1)C2,-0.1,nt,0.0,-2.9,3.9,nt,nt,nt,
COc1cccc(C(c2c(O)nc(SC)n(C)c2=O)c2c(O)nc(SC)n(C)c2=O)c1,1.3,0.0,8.8,-1.3,2.5,nt,nt,nt,
COc1ccc(C(=O)Oc2cc(N)n(S(=O)(=O)c3ccc(C)cc3)n2)cc1,-0.1,17.5,-0.3,-4.5,8.8,nt,nt,nt,
C=CCn1c(SCC(=O)c2ccc(O)c(O)c2)nnc1-c1cccc(C)c1,7.5,70.2*,18.7*,41.1*,15.7,77.6*,29.8*,5.1,
COc1cc(-c2ccc(Nc3ccccc3C(=O)O)c(OC)c2)ccc1Nc1ccccc1C(=O)O,7.6,42.4*,30.5*,53.6*,93.3*,56.0*,80.2*,22.1*,rCAG binder conf=86.5*;dCAG dye counter=58.6*
O=c1ccc2c(-c3ccccc3)c3ccc(O)cc3oc-2c1,90.0*,60.3*,36.3*,43.0*,i,61.3*,81.3*,35.7*,
COc1cccc(/C=N/Nc2cc(Cl)nc(C)n2)c1O,-0.1,19.2,9.5,2.0,-0.7,nt,nt,nt,
COc1ccc(CNc2cccc3[nH]c(C(F)(F)F)nc23)cc1OC,1.3,39.6*,19.1*,-2.1,43.7*,11.8,nt,4.5,rCAG binder conf=12.7;dCAG dye counter=9.4*
COc1ccc(/C=C/C(=O)NCC2COc3ccccc3O2)c(OC)c1 (stereo unspecified),-3.2,-15.8,-3.3,-11.3,1.5,nt,nt,nt,
CC(=O)Nc1ccc(NC(=O)C(C)OC(=O)CN2C(=O)C3CCCCC3C2=O)cc1 (stereo unspecified),1.0,-2.6,1.8,-0.8,-4.0,nt,nt,nt,
Cn1cccc1/C=N/NC(=O)c1cc2ccccc2cc1O,-4.4,40.2*,17.2*,13.1,32.7,28.8,nt,1.0,
S=C(Nc1ccc(Nc2ccccc2)cc1)Nc1ccccn1,22.6*,37.9*,31.6*,6.2,6.0,39.6*,nt,2.6,
CC(C)(O)P(=O)(O)CCc1ccccc1,2.4,3.5,-1.0,1.9,0.2,nt,nt,nt,
COc1cccc(NC(=O)Nc2ccccc2C(N)=O)c1,1.6,-0.7,-4.8,-0.9,-4.0,nt,nt,nt,
Cc1cc(=O)oc2cc(NS(=O)(=O)c3ccccc3)ccc12,-4.6,6.4,-1.9,2.3,0.9,nt,nt,nt,
COc1cccc(CC(=O)N(Cc2ccccc2)c2ccccc2C(=O)Nc2cc(OC)ccc2OC)c1,2.1,nt,3.0,-8.1,6.6,nt,nt,nt,
COc1cccc(NC(=O)CSc2nnc(-c3ccco3)c(-c3ccco3)n2)c1,47.3*,39.0*,20.0*,46.4*,61.0*,-5.9,25.1,3.7,
Cc1[nH]n(-c2ccccc2)c(=O)c1N=Nc1ccccc1C(=O)O,-0.2,-3.9,3.0,18.8,33.4,nt,nt,nt,
SMILES,PRMT1 FP inh,HTRA1 inhibitor,SIAE primary,ABHD4 inh,rCAG RNA binder,HTRA1 conf,mABHD4 conf,SIAE confirm,others
CCn1c(CSc2n[nH]c(N)n2)nc2cc(C(=O)O)ccc21,1.6,42.6*,35.9*,19.1,1.1,66.7*,nt,31.3*,
O=C(N/N=C/c1cc(Cl)c(O)c(Cl)c1)c1cc2c(ccc3ccccc32)o1,3.8,46.2*,55.3*,28.5,85.8*,50.4*,nt,40.9*,rCAG binder conf=77.7*;dCAG dye counter=39.9*
CN1C(=O)c2cccc(NCCCN3C(=O)c4ccccc4C3=O)c2C1=O,-3.5,-5.9,1.4,-2.4,-6.4,nt,nt,nt,
Cc1[nH]n(-c2ncc(-c3ccccc3)s2)c(=O)c1C(c1ccc(Br)cc1)C(C#N)C#N (stereo unspecified),3.3,39.1*,23.9*,50.5*,56.6*,30.5,42.9*,10.1,rCAG binder conf=80.1*;dCAG dye counter=50.3*
CC1(C)OC(C)(C)/C(=C/Nc2ccc(O)cc2)C1=O,18.3,63.5*,32.6*,62.0*,7.6,20.5,25.2,9.3,
CCc1nc2nc(C)c(NS(=O)(=O)c3ccc(Cl)cc3)c(=O)n2[nH]1,1.3,10.1,2.4,-6.2,3.1,nt,nt,nt,
CS(=O)(=O)Nc1ccc(Br)cc1C(=O)c1ccccc1,-1.5,-4.3,-2.8,1.6,3.6,nt,nt,nt,
CC(C)c1ccc(C2CC(=O)N3CN(C)CSC3=C2C#N)cc1 (stereo unspecified),nt,-9.2,nt,nt,nt,nt,nt,nt,
CCOC(=O)C1Nc2ccc(Br)cc2C2C=CCC12 (stereo unspecified),30.1*,65.3*,20.2*,52.7*,62.9*,2.4,52.1*,6.0,PRMT1 inh conf=25.8*
Cn1c(=O)c(NCCO)c2c3c(cccc31)C(=O)c1ccccc1-2,184.3*,60.2*,57.8*,93.2*,i,71.9*,85.0*,117.2*,PRMT1 inh conf=184.2*
CC1(C)Oc2ccc3ccc(=O)oc3c2CC1O (stereo unspecified),5.3,7.7,-7.4,-3.9,-3.1,nt,nt,nt,
Cc1cc2nc3c(=O)[nH]c(=S)[nH]c3nc2cc1NC(=O)C(F)(F)F,164.8*,45.7*,21.4*,65.1*,-222.9,3.0,18.4,8.5,
